Measurements collected from several papers.
Lines come from different studies, so protocols differ.
ALK: ALK tyrosine kinase receptor (ALK, Homo sapiens, UniProt Q9UM73)

| Structure (SMILES) | target | test | setting | measurement | result |
| --- | --- | --- | --- | --- | --- |
| COc1cc(Nc2ncc(F)c(Nc3ccc4c(n3)NC(=O)C(C)(C)O4)n2)cc(OC)c1OC | ALK | binding, competition with immobilised ligand | 10 µM | inhibition | 99% |
| Cc1nn(C)cc1-c1nc2c(N3CCN(Cc4ccc(Cl)cc4)CC3)c(Cl)cnc2[nH]1 | ALK | binding, competition with immobilised ligand | 1 µM | remaining binding | 100% |
| CC(C)(C)c1cc(C=C(C#N)C#N)cc(Br)c1O | ALK | enzyme activity, inhibitor | 0.5 µM | remaining activity | 97.9% |
| Cn1cncc1[C@](O)(COc1ccc(C#N)cc1-c1ccc(OC(F)(F)F)cc1)c1ccc(C#N)cc1 | ALK tyrosine kinase receptor (ALK, Homo sapiens, UniProt Q9UM73, C1156Y) | cell-free assay, competition with immobilised ligand | 1 µM | remaining binding | 92% |
| C#Cc1n[nH]c2c(-c3cn([C@@H](C)c4ccccc4)c(=O)[nH]c3=O)cc(F)cc12 | ALK | enzyme activity, inhibitor | 0.1 µM | inhibition | 7.7% |
| COc1ncccc1-c1cnn2ccc(N3CCN(C(=O)OC(C)C)CC3)nc12 | ALK | binding, competition with immobilised ligand | 1 µM | remaining binding | 100% |
| Nc1ncc(-c2nc(N3CCOCC3)nc(N3CCOCC3)n2)c(C(F)F)n1 | ALK tyrosine kinase receptor (ALK, Homo sapiens, UniProt Q9UM73, L1196M) | cell-free assay, competition with immobilised ligand | 10 µM | remaining binding | 44% |
| O=c1[nH]c2ccccc2n1C1CCN(Cc2ccc(-c3[nH]c4cc5ncnc5cc4nc3-c3ccccc3)cc2)CC1 | ALK | cell-free assay | 0.5 µM | remaining signal | 106% |
| C#Cc1n[nH]c2c(-c3cn(C(C)c4ccccn4)c(=O)[nH]c3=O)cc(F)cc12 (stereo not drawn) | ALK | enzyme activity, inhibitor | 1 µM | inhibition | 11.2% |
